# Peptide text beside a SMILES is read from it.
# Experiments:
# [1] = tested on: A549 cells; assay: Effect on the growth of A549 cells; assay type: cell-based, human; settings: 72 hours
# Outline: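 A549 cells were grown in DMEM with 10% FBS and penicillin/streptomycin at 37°C in 5% CO2, then seeded at 4 x 10^3 cells/well. After 24 h the medium was replaced and cells were treated with 0.2 mM test peptide, 0.2 mM FLAG peptide or 4 µM cisplatin for 72 h. WST-8 was added for 1 h. Absorbance was read at 450 nm against a 620 nm reference.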
# [2] = target: solid insoluble form Aβ42 (s‐Aβ42) (Homo sapiens, UniProt P05067); assay: Proteolysis of solid insoluble s-Aβ42 by the peptide; assay type: biochemical; settings: over 7 days; 27% with peptide minus 17% without
# Chain of solid insoluble form Aβ42 (s‐Aβ42) (P05067 672-713): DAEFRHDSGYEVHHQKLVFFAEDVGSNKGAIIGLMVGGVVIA
# Outline: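 s-Aβ42 (0.3 mg), washed with CH3CN and CH3OH, was incubated with or without peptide (1 mM final) with HSA (0.125% w/v) in PBS at 37°C for 7 days, at five times the a-Aβ42 scale. HPLC was run daily and fragments were identified by ESI-MS. Solid weight was recorded on day 0 and day 7. The net decrease ratio is the with-peptide decrease minus the without-peptide decrease.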
# [3] = Plasma level and brain uptake following intraperitoneal and nasal administration; assay type: in vivo, male ddY mice; settings: mouse; for AUC(0-t): male, ddY, 1 mg
# Outline: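 Male ddY mice (25 g) received 1 mg of peptide either intranasally into the left nostril (100 mg/mL in PBS, 10 µL) or intraperitoneally (10 mg/mL in PBS). Blood was drawn at 5, 15 and 30 min. Brains were taken at 30 min after saline/heparin cardiac perfusion. Plasma and brain homogenate were extracted with methanol and assayed by positive-mode LC/MS on C18 (acetonitrile:0.1% acetic acid 10/90). AUC was computed to 30 min.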
# [4] = Plasma clearance following intravenous bolus injection; assay type: in vivo, Male Wistar/ST rats; settings: rat
# [5] = In vitro stability in plasma and whole blood; assay type: in vitro ADME; settings: data not shown
# [6] = target: authentic soluble form Aβ42 (a‐Aβ42) (Homo sapiens, UniProt P05067); settings: cleaved in the central region; cited from earlier work
# Chain of authentic soluble form Aβ42 (a‐Aβ42) (P05067 672-713): as above
# [7] = tested on: amyloid beta 42 (Aβ42); settings: serine protease inhibitor AEBSF; cited from earlier work
# [8] = male, Wistar/ST, plasma, iv, 2 mg/animal
compound,measurement,setting,value
"[NH2][Pt]([NH2])([Cl])[Cl] [CDDP, Cisplatin, reference compound]",effect on the growth of A549 cells,"[1]; 4 μM, WST-8, positive control",inhibited the growth
CC[C@H](C)[C@H](NC(=O)[C@H](CCSC)NC(=O)[C@H](CCCNC(=N)N)NC(=O)[C@H](Cc1ccc(O)cc1)NC(=O)[C@H](C)NC(=O)[C@H](CCC(N)=O)NC(=O)CNC(=O)[C@H](CCCCN)NC(=O)[C@@H](N)CO)C(=O)O [ANA‐TA9] (H-SKGQAYRMI-OH),decreasing ratio of s‐Aβ42 by ANA‐TA9 (corrected for incubation without peptide),[2],10%
same,AUC(0-t),[3]; inhaled or intranasal,27.2 ng·h/mL
same,AUC(0-t),[3]; ip,193 ng·h/mL
same,nasal AUC as percentage of intraperitoneal AUC,"[3]; up to 30 minutes, 1 mg each route",14%
same,AUC,[4]; [8],124 ng·h/mL
same,clearance,[4]; [8],270 mL/min
same,initial half‐life in plasma,"[4]; i.v. bolus 2 mg/head, LC/MS",10 s
same,plasma concentration post‐injection,"[4]; i.v. bolus 2 mg/head, within 15 minutes post-injection, LC/MS",below the detection limit
same,effect on the growth of A549 cells,"[1]; 0.2 mM, WST-8, compared to 0.2 mM FLAG peptide control",did not show a significant inhibitory effect
same,in vitro stability in plasma and whole blood,[5],not particularly labile
YKGSGFRMI [JAL‐TA9],cleavage of a‐Aβ42 and s‐Aβ42,[6],cleaved
same,effect of AEBSF on proteolytic activity,[7],completely inhibited
